Experimental data pooled from the literature.
Each line is one published result; the experiments were not run side by side.

| Structure (SMILES) | target or system | test | system | conditions | measurement | result |
| --- | --- | --- | --- | --- | --- | --- |
| C[C@H](NC(=O)CO/N=c1\cc2n(-c3ccc(Cl)cc3)c3ccccc3nc-2cc1Nc1ccc(Cl)cc1)C(=O)OC(C)(C)C | Mycobacterium avium | microbial growth | – | clinical isolate | MIC | > 30 µM |
| Nc1nc(N)c(OCCCOc2ccccc2CCC(=O)O)c(-c2ccccc2C(F)(F)F)n1 | Mycobacterium avium | microbial growth, resazurin | – | – | MIC | 3.6 µg/mL |
| CC(=O)c1ccc(Oc2ccc(C(=O)C(Cl)Cl)cc2[N+](=O)[O-])cc1 | NCI-H1975 | cell growth or viability, MTT | – | 2.5 µM | inhibition | 85.2% |
| CN(Cc1ccc(C(C)(C)C)cc1)Cc1cccc2ccccc12 | Trichophyton rubrum | microbial growth, disc diffusion | ATCC28188 | 0.064 µg/mL, 6 days | inhibition zone | ≥ 55 mm |
| CCCCCc1nc(N)nc(N)c1OCCCOc1ccccc1CCC(=O)O | Mycobacterium avium | microbial growth, resazurin | – | – | MIC | 0.6 µg/mL |
| CN(Cc1ccc(C2(C(F)(F)F)CC2)cc1)Cc1cccc2ccccc12 | Trichophyton rubrum | microbial growth, disc diffusion | ATCC28188 | 0.256 µg/mL, 6 days | inhibition zone | ≥ 55 mm |
| O=C(c1ccc(Oc2ccc(-c3ccccc3)cc2)c([N+](=O)[O-])c1)C(Cl)Cl | NCI-H1975 | cell growth or viability, MTT | – | 2.5 µM | inhibition | 85.2% |
| C=CC(=O)NC1CCN(c2ncc3ncnc(Nc4ccc(Oc5ccc6c(c5)ncn6C)c(C)c4)c3n2)CC1 | HCC1428 | cell growth or viability | – | – | EC50 | 7.04 µM |
| O=C(O)CO/N=c1\cc2n(-c3ccc(Cl)cc3)c3ccccc3nc-2cc1Nc1ccc(Cl)cc1 | Mycobacterium avium | microbial growth | ATCC700898 | – | MIC | 0.94 µM |
| O=C(c1ccc(Oc2ccc3c(c2)OCO3)c([N+](=O)[O-])c1)C(Cl)Cl | NCI-H1975 | cell growth or viability, MTT | – | 2.5 µM | inhibition | 97.3% |
| CO/N=c1\cc2n(-c3ccc(Cl)cc3)c3ccccc3nc-2cc1Nc1ccc(Cl)cc1 | Mycobacterium avium | microbial growth | ATCC700898 | – | MIC | 0.47 µM |
| CC(=O)Nc1ccc(Oc2ccc(C(=O)C(Cl)Cl)cc2[N+](=O)[O-])cc1Cl | NCI-H1975 | cell growth or viability, MTT | – | 2.5 µM | inhibition | 96.5% |
| CCOC(=O)CNC(=O)CO/N=c1\cc2n(-c3ccc(Cl)cc3)c3ccccc3nc-2cc1Nc1ccc(Cl)cc1 | Mycobacterium avium | microbial growth | ATCC700898 | – | MIC | 1.88 µM |
| NCCCc1nc(N)nc(N)c1OCCCOc1ccccc1CCC(=O)O | Mycobacterium avium | microbial growth, resazurin | – | – | MIC | 12.9 µg/mL |
| O/N=c1\cc2n(-c3ccc(Cl)cc3)c3ccccc3nc-2cc1Nc1ccc(Cl)cc1 | Mycobacterium avium | microbial growth | – | clinical isolate | MIC | > 30 µM |
| COc1cccc2c1C(=O)c1c(O)c3c(c(O)c1C2=O)C[C@@](O)(C(=O)CO)C[C@@H]3O[C@H]1C[C@H](N)[C@H](O)[C@H](C)O1 | NCI-H1975 | cell growth or viability, MTT | – | 72 h | IC50 | 0.34 µM |
| O=C(CO/N=c1\cc2n(-c3ccc(Cl)cc3)c3ccccc3nc-2cc1Nc1ccc(Cl)cc1)NCc1ccc(C(F)(F)F)cc1 | Mycobacterium avium | microbial growth | ATCC700898 | – | MIC | > 30 µM |
| O=C(c1ccc(Oc2ccc3oc(=O)ccc3c2)c([N+](=O)[O-])c1)C(Cl)Cl | NCI-H1975 | cell growth or viability, MTT | – | 2.5 µM | inhibition | 61.6% |
